# Assay outcomes from PubChem.
# C-LANA FP: inhibitors of KSHV LANA C-terminal domain DNA binding; inhibition, % at 9 µM; AID 504423; hit rate 0.078% among 340,000; MBP-C-LANA/FAM-LBS DNA binding, fluorescence polarization;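 active = highest replicate inhibition at or above 60% at 9 µM, even if other replicates fall short; inactive = all replicates below 60% inhibition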;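 note: 0% = neutral control wells and 100% = 4 µM acridine orange control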
# miR-122 sensor: miR-122 inhibition in Huh7 cells; Huh7 miR-122 Renilla luciferase sensor, 48 h; neutral wells = 0, positive control = 100; activation (reporter increase), % at 12.5 µM; hit rate 0.3% among 340,000; AID 602342;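 active = mean replicate activation score at least 90 and every replicate individually at or above 90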;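 note: higher luciferase means less miR-122 activity so hits act as miR-122 inhibitors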
# Keap1-Nrf2 PPI: inhibitors of human Keap1-Nrf2 protein-protein interaction | hit rate 0.15% among 340,000 | Keap1 Kelch-Nrf2 peptide fluorescence polarization, 1536-well | inhibition, % at 9.4 µM | AID 504523 | Q14145; in the data active = inhibition above about 12%;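 note: human Keap1 Kelch domain with fluorescein labeled Nrf2 9mer peptide probe; 0% = neutral control wells and 100% = peptide positive control; higher means more block of Keap1 binding to Nrf2 peptide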
# Target sequence (Q14145 whole entry, looked up, the tested form may be a part): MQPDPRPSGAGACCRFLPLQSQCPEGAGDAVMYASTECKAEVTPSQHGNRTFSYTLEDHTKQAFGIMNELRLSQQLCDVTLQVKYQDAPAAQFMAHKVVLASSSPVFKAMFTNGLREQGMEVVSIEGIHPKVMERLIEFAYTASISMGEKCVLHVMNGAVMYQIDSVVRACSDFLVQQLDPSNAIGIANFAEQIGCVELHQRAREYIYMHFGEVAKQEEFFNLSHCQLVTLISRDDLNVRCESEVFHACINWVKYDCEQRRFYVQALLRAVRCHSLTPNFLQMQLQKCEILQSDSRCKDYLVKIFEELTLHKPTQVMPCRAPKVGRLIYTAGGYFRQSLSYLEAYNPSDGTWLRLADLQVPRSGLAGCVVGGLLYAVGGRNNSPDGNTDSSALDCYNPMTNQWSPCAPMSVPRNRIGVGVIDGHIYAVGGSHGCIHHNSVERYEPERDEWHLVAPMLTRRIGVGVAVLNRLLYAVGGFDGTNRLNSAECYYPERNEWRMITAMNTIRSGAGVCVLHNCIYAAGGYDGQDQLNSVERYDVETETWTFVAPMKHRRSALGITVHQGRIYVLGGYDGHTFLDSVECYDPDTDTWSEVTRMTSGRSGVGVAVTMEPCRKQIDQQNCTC
# CAL PDZ FP-1: human CAL PDZ-peptide interaction inhibition; Q9HD26; purified CAL PDZ, TMR-peptide fluorescence polarization, 1 h; inhibition, % at 20 µM; hit rate 0.02% among 330,000; AID 504414;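 active = highest replicate inhibition of at least 40%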;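 note: plate controls were DMSO neutral control wells for no effect and unlabeled competitor peptide control wells for full effect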
#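 System: purified tagged CAL PDZ domain construct (CerCALP). Schedule: 1 h incubation at room temperature before polarization reading. Medium: 25 mM sodium phosphate pH 7.4, 150 mM NaCl, TCEP, IgG, Thesit. Read-out: percent inhibition from loss of millipolarization. Measured by: FP readout, S and P plane fluorescence. Probe or stimulus: fluorescent TMR peptide probe.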
# CAL PDZ FP-2: CAL PDZ (human) peptide binding inhibition; Q9HD26; purified CAL PDZ, TMR-peptide fluorescence polarization, 1 h; inhibition, % at 24.9 µM; hit rate 0.92% among 300,000;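 active = mean inhibition of at least 30% with at least half of replicates also reaching 30%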;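 note: 0% = DMSO neutral control and 100% = excess unlabeled competitor peptide PRC23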
# Active calls of the source: *; . = no result shown; [ ] = remark or other dose. An excerpt weighted towards active compounds, which were near 1.1% of everything screened.
SMILES,C-LANA FP,miR-122 sensor,Keap1-Nrf2 PPI,CAL PDZ FP-1,CAL PDZ FP-2
COc1ccc(-c2nnn(CC(=O)N(CCN3CCOCC3)C(C(=O)NC3CCCC3)c3ccco3)n2)cc1 (configuration not stated),-0.9,.,-3.6,-0.8,52.7*
CC(=O)c1ccc2c(c1)C1C=CCC1C(c1ccncc1)N2 (configuration not stated),2.9,5.4,-5.6,0.4,0.1
COC(=O)c1cc(S(=O)(=O)NCCc2ccc(SC)cc2)c[nH]1,0.9,5.1,-4.2,-1.2,75.6*
COc1ccc(OC)c(S(=O)(=O)Nc2ccccc2C(F)(F)F)c1,0.3,116.5*,-0.5,-0.2,0.1
O=C(Nc1cccc(-n2cnnn2)c1)c1ccc(OC(F)(F)F)cc1,0.7,-1.4,0.4,-1.7,98.4*
FC(F)Sc1ccc(NC(=S)NCC2CCCCC2)cc1,0.1,.,2.5,-2.2,0.6
COc1ccc(C(=O)/C=C/c2ccccc2)c(OC)c1,-0.2,10.7,-1.0,0.2,-5.7
C[C@H](CO)N1C[C@H](C)[C@@H](CN(C)C(=O)Nc2ccc(N3CCCCC3)cc2)OCc2cn(nn2)CCCC1=O,.,0.6[16.7 µM],.,.,.
CN(C)C(=O)C[C@H]1C[C@@H]2c3cc(NC(=O)Nc4ccc(C(F)(F)F)cc4)ccc3O[C@@H]2[C@@H](CO)O1,.,0.6[16.7 µM],.,.,.
CS(=O)(=O)c1ccc(Cl)c(NC(=O)COC(=O)c2ccc(F)cc2Cl)c1,71.5*,.,1.4,0.6,14.8
COc1ccc(OC)c(S(=O)(=O)Nc2ccc3oc4c(c3c2)C(=O)CCC4)c1,-0.1,165.3*,5.6,-3.6,-3.9
Cc1ccc(-c2nn3c(C)nnc3c3ccccc23)cc1S(=O)(=O)NCCN1CCOCC1,-0.5,198.3*,-2.2,-3.3,.
Cc1oc2c(cc(NS(=O)(=O)c3ccc4c5c(cccc35)C(=O)N4)c3ccccc32)c1C(=O)OC(C)C,-0.2,3.0,0.4,-0.8,-8.8
CC(C)c1ccc(NC(=O)c2cc(Br)ccc2Br)cc1,-2.3,17.2,-2.7,-0.3,36.8*
CN(C)c1nc(NCc2ccccc2)nc(Oc2ccc(=O)[nH]n2)n1,-0.2,-3.3,1.1,-0.5,40.0*
C=CCn1c(SC2CCOC2=O)nc2sc(C)c(C)c2c1=O (configuration not stated),-0.2,4.2,-1.4,.,48.6*
CCn1cc(C2=NC(C(C)C)CO2)c2ccccc21 (configuration not stated),-1.2,10.5,-2.1,0.6,0.1
Clc1cccc2c1CCN(Cc1nc(-c3cnccn3)no1)C2,-0.3,.,-6.7,.,55.6*
O=C(O)c1cncc(C#Cc2ccccc2)c1,-1.1,.,0.7,-2.4,-2.9
Cc1cc(NC(=O)CN(C)CC(=O)Nc2ccc(F)c(F)c2F)no1,-0.4,-0.1,0.2,-0.5,.
O=C(Nc1cccc(-n2cnnn2)c1)c1ccc(C(F)(F)F)cc1,0.8,-1.1,-1.6,-7.4,.
O=Cc1cn[nH]c1-c1cccc([N+](=O)[O-])c1,0.6,.,0.1,-1.1,-1.2
COc1cc(C(=O)NNC(=O)c2ccc3c(c2)OCCO3)cc(OC)c1OC,1.4,2.4,-3.2,-0.4,92.0*
Cc1ccc(NC(=O)C(OC(=O)c2ccc(F)cc2)c2ccccc2)cc1Cl (configuration not stated),-1.0,137.2*,-0.6,-0.7,-1.1
COc1ccc(C(CNC(=O)C2COc3ccccc3O2)N2CCCC2)cc1 (configuration not stated),-0.7,-2.2,-6.8,0.5,67.6*
SMILES,C-LANA FP,miR-122 sensor,Keap1-Nrf2 PPI,CAL PDZ FP-1,CAL PDZ FP-2
CSc1ncc(CN2CCN(C3CCCC3)C(CCO)C2)cn1 (configuration not stated),-0.1,5.6,-4.0,-3.4,30.6*
C[C@@H]1CN([C@H](C)CO)S(=O)(=O)c2ccc(C#CCN(C)C)cc2O[C@H]1CN(C)C(=O)C1CCC1,.,-4.3[16.7 µM],.,.,.
COc1ccc(C(=O)N2CCCC(CCC(=O)NCc3ccc(F)c(F)c3)C2)o1 (configuration not stated),0.8,1.9,-0.3,-0.3,50.5*
COCC#Cc1ccc2c(c1)O[C@@H](CN(C)C(=O)Nc1ccc(OC)cc1)[C@@H](C)CN([C@@H](C)CO)S2(=O)=O,.,-3.2[16.7 µM],.,.,.
CC(=O)Nc1ccc(S(=O)(=O)N2CCCCC2C(=O)O)cc1 (configuration not stated),-1.6,.,-0.7,-1.8,-3.7
CCN1CC=C2C(C#N)=C(N)C(C#N)(C#N)[C@H](c3cccc(OC)c3OC)[C@H]2C1,37.2,-0.3,16.0*,.,-4.6
COc1ccc(NC(=O)Oc2cc(C)ccc2C(C)C)cc1,-1.1,14.9,4.5,-0.9,88.6*
CC(C)CC(=O)Nc1cccc(-c2nc3ccccc3[nH]2)c1,19.3,158.1*,-3.9,-4.5,-0.7
O=C(/C=C/c1cc(Br)ccc1O)c1ccco1,0.6,194.7*,-12.8,-1.3,-6.8
Cc1cc(C)c(S(=O)(=O)NCCn2ccc3ccccc32)c(C)c1,1.7,125.9*,-1.7,-0.5,1.4
Cn1c(=S)[nH]c2scc(-c3cccs3)c2c1=O,-0.6,.,6.3,-0.8,65.8*
N[C@@H](Cc1ccc(O)c(O)c1)C(=O)O,22.3,2.4,-4.9,0.8,3.9
S=C(Nc1ccc(Oc2ccccc2)cc1)NC1CCCC1,0.3,.,-1.6,-0.1,-2.5
Cc1cc(C)nc(NC(=S)NC(=O)c2ccccc2F)n1,.,-4.6,.,.,.
C[C@@H]1CN([C@@H](C)CO)C(=O)c2cc(NS(=O)(=O)c3cn(C)cn3)ccc2O[C@@H]1CN(C)C(=O)Nc1ccc2c(c1)OCO2,.,2.0[16.7 µM],.,.,.
Cc1ccc(C(=O)N2CCCC(CCC(=O)NCc3ccccc3F)C2)cn1 (configuration not stated),0.7,0.1,1.5,-1.1,-1.8
Cc1sc2nc(SC3CCOC3=O)n(Cc3ccccc3)c(=O)c2c1C (configuration not stated),0.7,.,4.2,-4.0,-1.2
C[C@H](NC(=O)C[C@H]1C[C@@H]2c3cc(NS(C)(=O)=O)ccc3O[C@@H]2[C@H](CO)O1)c1ccccc1,.,1.9[16.7 µM],.,.,.
COc1ccc(OCC(=O)Nc2ccc(S(=O)(=O)Nc3cc(C)on3)cc2)cc1,-0.8,5.4,-1.6,-2.0,-1.7
COc1cccc(NC(=S)N2CCN(S(=O)(=O)c3ccc(F)cc3)CC2)c1,1.9,.,0.3,-2.8,-0.1
COc1ccccc1NC(=S)N(Cc1ccc(C(=O)O)cc1)Cc1ccc(OC)c(OC)c1,-0.8,-4.0,2.2,0.1,50.2*
